According to publication PMC8975796 (Clinical Pharmacokinetics, 2021):
“And” between values parts separate entries of the source, which are not always exact repeats. Identical values can stand only once. Like-named read-outs stand apart in the source and are kept apart here. Marks after values point to notes of the source that are not given here. Blank lines part the entries; values can stand above or below the compound they belong to.

Legend:
[1] = ARIADME phase I pharmacokinetics/bioavailability study; assay type: in vivo, human; conditions: for Cmax: healthy male subjects; for CL renal: plasma and urine, CLR; for half-life: t½; for AUC(0-inf): AUC0–inf; for AUC(0-t): AUC0–tlast; for tmax: median (range)
Method in brief: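 Six healthy fasted men took one oral 300 mg tablet, then a 100 µg IV 14C-microtracer as a 15-min infusion ending 3 h post-dose. Six others took an oral 14C-dose of 300 mg in aqueous propylene glycol solution (≤ 6.3 MBq). Oral plasma levels were measured by validated HPLC-MS, and IV levels by LC fractionation with accelerator MS. Values are geometric mean (CV%).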

[2] = assay type: in vivo, human; conditions: for RLIN, linearity factor (ratio of multiple-dose AUC0–12 to single-dose AUC): 600 mg BID with food; for trough concentrations reached steady-state levels after: BID treatment 600 mg; for RAAUC, accumulation ratio based on AUC0–12 / RACmax, accumulation ratio based on Cmax: multiple (day 7) vs single (day 1) dosing, 600 mg BID
Method in brief: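 Fifteen healthy men took 600 mg (two 300 mg tablets) 30 min after starting a standardized meal on day 1, then twice daily on days 4–7. Plasma was sampled to 72 h after the single dose, at trough on days 4–6, and to 12 h on day 7. Samples underwent solid-phase extraction and LC-MS/MS. Accumulation ratios compared multiple- with single-dose AUC0–12 and Cmax. RLIN was multiple-dose AUC0–12 over single-dose AUC0–inf.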

[3] = assay type: in vivo, human; conditions: for Cmax increase vs healthy subjects / exposure (AUC0–48) increase vs healthy subjects: single 600 mg with food
Method in brief: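 Open-label, parallel-group, multicenter trial in men aged 45–79. Groups were Child–Pugh B cirrhosis, severe renal impairment (eGFR 15–29 mL/min/1.73 m2, MDRD equation), and age- and weight-matched healthy controls. Each took two 300 mg tablets 30 min after starting a standardized breakfast. Plasma was sampled pre-dose to 48 h and assayed by validated LC-MS/MS. Parameters used total and unbound concentrations.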

plasma proteins [4] = test: In vitro plasma protein binding; assay type: in vitro ADME; conditions: human plasma (data on file)
plasma proteins [5] = assay type: in vitro ADME, human; conditions: ex vivo samples after single oral administration of darolutamide 600 mg
Method in brief: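 Unbound fractions of the parent, both diastereomers and keto metabolite were measured by equilibrium dialysis. Plasma came from healthy male subjects and from non-cancer patients with moderate hepatic or severe renal impairment, after a single oral 600 mg dose taken with food.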

[6] = Solubility in fed vs fasted state simulated intestinal fluid; assay type: physicochemical; conditions: in vitro data (data on file)
[7] = system: patients with nonmetastatic castration-resistant prostate cancer (CRPC); conditions: 600 mg BID, cited from earlier work
[8] = cited from earlier work
[9] = nonmetastatic CRPC, cited from earlier work
[10] = 100 µg IV 14C-microtracer, 15-min infusion, geometric mean (CV%)
[11] = male, human, plasma, iv, 100 µg
[12] = male, human, plasma, po, 300 mg, single 300 mg oral 14C-solution, fasted, geometric mean (CV%)
[13] = male, human, plasma, po, 300 mg, single 300 mg oral tablet, fasted, geometric mean (CV%)
[14] = Day 1 (single dose) 600 mg oral with food, median (range)
[15] = Day 7 (multiple doses) 600 mg BID oral with food, median (range)
[16] = male, human, plasma, po, 600 mg
[17] = moderate hepatic impairment (Child–Pugh class B)

Structure (SMILES): CC(O)c1cc(C(=O)N[C@@H](C)Cn2ccc(-c3ccc(C#N)c(Cl)c3)n2)[nH]n1 (stereo partly shown) [Darolutamide]
AUC0–inf [1, 10]: 13,645 (39.5)^a h⋅pg eq/mL | fraction absorbed based on amount of total 14C-radioactivity excreted in urine ([1]; 300 mg oral solution): 127% | fraction absorbed based on plasma AUC of total 14C-radioactivity ([1]; 300 mg oral solution): 109% | Cmax [1, 10]: 4127 (27.4)^a pg eq/mL | CL renal ([1]; male, human, po, 300 mg, single 300 mg oral 14C-solution, fasted, geometric mean (CV%)): 7.73 mL/min | CL renal ([1]; male, human, po, 300 mg, single 300 mg oral tablet, fasted, geometric mean (CV%)): 6.52 mL/min | Vd [1, 11]: 119 L | clearance [1, 11]: 116 mL/min | half-life ([1]; male, human, plasma, iv, 100 µg, 100 µg IV 14C-microtracer, 15-min infusion, geometric mean (CV%)): 11.8 h | AUC(0-inf) [1, 12]: 45600 ng·h/mL | AUC(0-inf) [1, 13]: 12900 ng·h/mL | AUC(0-t) [1, 12]: 45300 ng·h/mL | AUC(0-t) [1, 13]: 12400 ng·h/mL | Cmax ([1]; male, human, plasma, po, 300 mg, Cmax, single 300 mg oral 14C-solution, fasted, geometric mean (CV%)): 3820 ng/mL | Cmax ([1]; male, human, plasma, po, 300 mg, Cmax, single 300 mg oral tablet, fasted, geometric mean (CV%)): 800 ng/mL | bioavailability ([1]; male, human, plasma, po, 300 mg, F (absolute oral bioavailability), single 300 mg oral 14C-solution, fasted, geometric mean (CV%)): 98.9% | bioavailability ([1]; male, human, plasma, po, 300 mg, F (absolute oral bioavailability), single 300 mg oral tablet, fasted, geometric mean (CV%)): 29.9% | Vd/F [1, 12]: 101 L | Vd/F [1, 13]: 514 L | bioavailability ([1]; male, human, plasma, po, 300 mg, absolute bioavailability, single 300 mg oral solution, fasted): 98.9% | tmax ([1]; male, human, plasma, po, 300 mg, single 300 mg oral 14C-solution, fasted): 1.58 h | tmax ([1]; male, human, plasma, po, 300 mg, single 300 mg oral tablet, fasted): 3.5 h | half-life [1, 12]: 10.6 h | half-life [1, 13]: 15.3 h | CL/F ([1]; single 300 mg oral 14C-solution, fasted, geometric mean (CV%)): 110 (21.3) mL/min | absolute bioavailability ([1]; single 300 mg oral solution, fasted): ~ 100% | CL/F ([1]; single 300 mg oral tablet, fasted, geometric mean (CV%)): 388 (36.2) mL/min | mean AUC0–inf, oral solution higher than tablet formulation ([1]; single 300 mg, fasted): 3.5 fold | mean Cmax, oral solution higher than tablet formulation ([1]; single 300 mg, fasted): 4.8 fold | absolute bioavailability based on AUC0–inf ([1]; single 300-mg oral tablet, fasted state, IV microtracer as reference): ~ 30% | mean whole blood:plasma ratio of total 14C-radioactivity ([1]; single oral solution dose): 0.7 | RLIN, linearity factor (ratio of multiple-dose AUC0–12 to single-dose AUC) [2]: 1.1 | trough concentrations reached steady-state levels after [2]: 1 days | tmax [2, 14]: 5.97 (2.50–7.95) h | tmax [2, 15]: 3.98 (2.00–5.98) h | half-life ([2]; male, human, plasma, oral, 600 mg): 13 h | AUC(0-inf) [2, 16]: 26200 ng·h/mL | half-life [2, 16]: 11.6 h | tmax ([2]; male, human, plasma, po, 600 mg, median time to peak concentration, oral tablet, single dosing of 600 mg): 4 to 6 h | RAAUC, accumulation ratio based on AUC0–12 [2]: 2.1 | RACmax, accumulation ratio based on Cmax [2]: 1.9 | mean peak plasma concentration ([2]; single oral dose 600 mg with food, healthy male subjects): 1.77 µg/mL | time to steady state ([2]; twice-daily dosing): approximately 2 days | tmax ([3]; Moderate hepatic impairment, single oral 600 mg with food, median (range)): 4.00 (4.00–8.00) h | tmax ([3]; Severe renal impairment, single oral 600 mg with food, median (range)): 4.00 (3.00–12.0) h | tmax [3, 16]: 4 h | terminal t½ compared with healthy subjects ([3]; moderate hepatic impairment): did not change | Cmax increase vs healthy subjects [3, 17]: 1.5 fold | exposure (AUC0–48) increase vs healthy subjects [3, 17]: 1.9 fold | terminal t½ vs healthy subjects ([3]; severe renal impairment): prolonged | Cmax increase vs healthy subjects ([3]; severe renal impairment): 1.6 fold | exposure (AUC0–48) increase vs healthy subjects ([3]; severe renal impairment): 2.5 fold | mean free (unbound) fraction (plasma proteins [4]): ~ 8% and 8% | mean free (unbound) fraction in plasma (plasma proteins [5]): 7.8% | solubility in fed vs fasted state simulated intestinal fluid [6]: improved solubility | overall survival hazard ratio vs placebo ([7]; 95% confidence interval 0.53–0.88, p = 0.003): 0.69 | metastasis-free survival ([7]; p < 0.001 vs placebo): 40.4 months | absolute bioavailability of tablet given with food [8]: 60–75% | exposure vs patients with normal organ function ([9]; patients with mild hepatic impairment): not higher | exposure vs patients with normal organ function ([9]; patients with mild or moderate renal impairment): at most only slightly higher

metabolite:parent total concentration ratio based on AUC0–inf ([1]; IV microtracer dose): 1.50 | metabolite:parent total concentration ratio based on AUC0–inf ([1]; oral solution dose): 2.06 | metabolite:parent total concentration ratio based on AUC0–inf ([1]; oral tablet dose): 1.67 and 1.7 | RLIN, linearity factor (ratio of multiple-dose AUC0–12 to single-dose AUC) [2]: 1.2 | trough concentrations reached steady-state levels after [2]: 1 days | tmax [2, 14]: 4.00 (2.50–6.02) h | tmax [2, 15]: 3.00 (1.48–5.97) h | plasma exposure of keto-darolutamide vs darolutamide ([2]; after single and multiple dosing of darolutamide): approximately twofold higher | RAAUC, accumulation ratio based on AUC0–12 [2]: 2.2 | RACmax, accumulation ratio based on Cmax [2]: 2.0 | plasma exposure (AUC0–48) vs healthy subjects ([3]; patients with renal or hepatic impairment, increase less pronounced than for darolutamide): increased | mean free (unbound) fraction (plasma proteins [4]): 0.2% and < 1% | mean free (unbound) fraction in plasma (plasma proteins [5]): 0.12%
Structure (SMILES): CC(=O)c1cc(C(=O)N[C@@H](C)Cn2ccc(-c3ccc(C#N)c(Cl)c3)n2)[nH]n1 [Keto-darolutamide, keto-darolutamide]

RLIN, linearity factor (ratio of multiple-dose AUC0–12 to single-dose AUC) [2]: 1.1 | tmax [2, 14]: 5.98 (2.50–8.00) h | tmax [2, 15]: 3.98 (0.00–6.02) h | RAAUC, accumulation ratio based on AUC0–12 [2]: 2.3 | RACmax, accumulation ratio based on Cmax [2]: 2.0
Structure (SMILES): C[C@H](O)c1cc(C(=O)N[C@@H](C)Cn2ccc(-c3ccc(C#N)c(Cl)c3)n2)n[nH]1 [(S,S)-darolutamide]

clearance, (S,R)-darolutamide higher vs (S,S)-darolutamide ([1]; after the IV dose): 2.9 fold | RLIN, linearity factor (ratio of multiple-dose AUC0–12 to single-dose AUC) [2]: 0.9 | Terminal t½ ([2]; Day 1 (single dose) 600 mg oral with food, geometric mean/geometric CV% (range)): 14.5 h | tmax [2, 14]: 3.97 (1.02–6.02) h | tmax [2, 15]: 3.00 (0.967–4.00) h | RAAUC, accumulation ratio based on AUC0–12 [2]: 1.2 | RACmax, accumulation ratio based on Cmax [2]: 1.2
Structure (SMILES): C[C@@H](Cn1ccc(-c2ccc(C#N)c(Cl)c2)n1)NC(=O)c1cc([C@@H](C)O)[nH]n1 [(S,R)-darolutamide]
